Assays:
[1] = Lethal dose against Plasmodium vinckei in mice (Mus musculus) after intraperitoneal administration; type: toxicity; conditions: in vivo, ip
Mus musculus = assay: In vivo effective dose against Plasmodium vinckei in mice (Mus musculus) after intraperitoneal administration of the compound; type: functional; conditions: ip
Procedure, shortened: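 Modified Peters 4-day suppressive test in female Swiss mice infected with P. vinckei petteri (279BY). Dosing was ip, once daily for 4 days. Controls received an equal volume of vehicle. Parasite growth was assessed on the day after the last treatment. ED₅₀ is the dose giving 50% growth inhibition relative to control.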

Plasmodium falciparum = assay: In vitro inhibition of Plasmodium falciparum; type: functional, organism-based
Procedure, shortened: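 [³H]-hypoxanthine incorporation assay on the Nigerian strain of P. falciparum, run as described in earlier work. IC₅₀ is the concentration giving 50% inhibition of incorporation.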

[2] = Ratio of LD50 to ED50 expressed as TI; type: ADME; conditions: mouse
Procedure, shortened: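 Therapeutic index calculated as LD50/ED50. ED50 came from a modified 4-day suppressive test against P. vinckei petteri (279BY) in female Swiss mice, dosed ip once daily for 4 days. It is the dose giving 50% inhibition of parasite growth versus vehicle-treated controls, read the day after the last dose. LD50 came from tolerance after ip administration in mice.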

Row | Compound | LD50 [1] [mg/kg] | ED50 (Mus musculus) [mg/kg] | IC50 (Plasmodium falciparum) [nM] | TI [2] [%]
1 | COCCc1sc[n+](CCCCCCCCCCCC[n+]2csc(CCOC)c2C)c1C.[I-].[I-] | 1.2 | 0.14 | 0.65 | 5
2 | Cc1c(CCOC(C)C)sc[n+]1CCCCCCCCCCCC[n+]1csc(CCOC(C)C)c1C |  |  | 4.8 | 
3 | COCCc1sc[n+](CCCCc2ccc(CCCC[n+]3csc(CCOC)c3C)cc2)c1C |  |  | 5 | 
4 | Cc1c(CCO)sc[n+]1CCCCCCCC[n+]1csc(CCO)c1C |  |  | 362 | 
5 | CCOC(=O)Cc1c(CCCCCCCCCCCCc2sc[n+](Cc3ccccc3)c2CC(=O)OCC)sc[n+]1Cc1ccccc1 |  |  | 250 | 
6 | COC(=O)CCC(=O)OCCc1sc[n+](CCCCCCCCCCCC[n+]2csc(CCOC(=O)CCC(=O)OC)c2C)c1C.[I-].[I-] |  | 3.1 | 5 | 
7 | c1ccc2c(c1)sc[n+]2CCCCCCCCCCCC[n+]1csc2ccccc21 |  |  | 2300 | 
8 | COCCc1sc[n+](CCCCCCCC[n+]2csc(CCOC)c2C)c1C |  |  | 87.5 | 
9 | CCc1sc[n+](CCCCCCCCCCCC[n+]2csc(CC)c2C)c1C.[I-].[I-] |  | 0.4 | 1.6 | 
10 | COCCc1sc[n+](CCCCCCCCCC[n+]2csc(CCOC)c2C)c1C |  |  | 8.9 | 
11 | Cc1csc[n+]1CCCCCCCCCCCC[n+]1cscc1C.[I-].[I-] |  | 2.6 | 3 | 
12 | Cc1sc[n+](CCCCCCCCCCCC[n+]2csc(C)c2C)c1C.[I-].[I-] |  | 1 | 1.5 | 
13 | Cc1c(CCOCCCCCCOCCc2sc[n+](C)c2C)sc[n+]1C |  |  | 275 | 
14 | CC(=O)OCCc1sc[n+](CCCCCCCCCCCC[n+]2csc(CCOC(C)=O)c2C)c1C.[I-].[I-] |  | 0.7 | 3.1 | 
15 | CCCCCCCCCCCC[n+]1csc(CCOC)c1C |  |  | 75 | 
16 | COCCc1sc[n+](CCCCCCCCCCCCCCCC[n+]2csc(CCOC)c2C)c1C |  |  | 1.1 | 
17 | CCOC(=O)Cc1c(CCCCCCCCCCCCc2sc[n+](C)c2CC(=O)OCC)sc[n+]1C |  |  | 22 | 
18 | Cc1c(CCO)sc[n+]1CCCCCCCCCC[n+]1csc(CCO)c1C |  |  | 34 | 
19 | Cc1c(CCO)sc[n+]1CCCCCCCCCCCC[n+]1csc(CCO)c1C.[I-].[I-] | 1.2 | 0.2 | 2.25 | 5
20 | C[N+]1(CCCCCCCCCCCCCCCC[N+]2(C)CCCC2)CCCC1.[Br-].[Br-] |  | 0.22 | 0.65 | 
21 | CCOCCc1sc[n+](CCCCCCCCCCCC[n+]2csc(CCOCC)c2C)c1C |  |  | 1.6 | 
22 | Cc1c(CCCl)sc[n+]1CCCCCCCCCCCC[n+]1csc(CCCl)c1C |  |  | 10 | 
23 | Cc1c(CCOCCCCCCOCCc2sc[n+](Cc3ccccc3)c2C)sc[n+]1Cc1ccccc1 |  |  | 36 | 
24 | c1ccc(-c2csc[n+]2CCCCCCCCCCCC[n+]2cscc2-c2ccccc2)cc1 |  |  | 1800 | 
25 | CCCCCCCCCCCC[n+]1csc(CCO)c1C |  |  | 70 | 
26 | CCN(CC)CCCC(C)Nc1ccnc2cc(Cl)ccc12 (stereo not drawn) [CHLOROQUINE] |  | 1.1 |  | 

From ChEMBL document CHEMBL1139517, “Mono- and bis-thiazolium salts have potent antimalarial activity” (J Med Chem, 2005)
